Laboratory results from ChEMBL document CHEMBL4118104, “Design, Synthesis, and Evaluation of Orally Bioavailable Quinoline-Indole Derivatives as Innovative Multitarget-Directed Ligands: Promotion of Cell Proliferation in the Adult Murine Hippocampus for the Treatment of Alzheimer's Disease” (J Med Chem, 2018).
pEC50: −log10 of the molar value. Each block holds one molecule with its values, some of them ahead of it. The source made the active and inactive calls. The calls are words filed in the database; no cut-off is given here.

How the values were obtained:
SH-SY5Y = assay: Neuroprotective activity against t-BuOOH-induced oxidative stress in human SH-SY5Y cells assessed as inhibition ROS accumulation pre-incubated for 24 hrs before t-BuOOH challnge for 30 mins by DCFH-DA probe based fluorescence assay; assay type: functional, cell-based
In short: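 SH-SY5Y cells; test agents at 1–0.01 µM, oxidative stress induced by tert-butyl hydroperoxide; intracellular ROS read by DCFH-DA fluorescence; at least three independent experiments in sextuplicate; EC50 derived.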

[1] = Antioxidant activity assessed as AAPH radical scavenging activity by measuring trolox equivalent at 10 to 20 uM preincubated for 10 mins followed by AAPH addition measured every min for 120 mins in presence of melatonin by ORAC-FL assay; assay type: functional
In short: (§1)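 ORAC-FL: compound at 10 µM (or 20 µM) in 75 mM phosphate pH 7.4 with fluorescein (70 nM final), preincubated 10 min at 37 °C, then AAPH added. Fluorescence (ex 485/em 520) read each minute for 120 min. Net AUC converted to Trolox equivalents via a 10–100 µM Trolox curve; three independent experiments.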

[2] = target: Amyloid-beta precursor protein (Homo sapiens) (UniProt P05067); assay: Inhibition of amyloid beta (1 to 42) (unknown origin) self-induced aggregation at 5 uM after 48 hrs in presence of melatonin by thioflavin-T fluorescence assay relative to control
Chain of Amyloid-beta precursor protein (Homo sapiens) (P05067 whole entry): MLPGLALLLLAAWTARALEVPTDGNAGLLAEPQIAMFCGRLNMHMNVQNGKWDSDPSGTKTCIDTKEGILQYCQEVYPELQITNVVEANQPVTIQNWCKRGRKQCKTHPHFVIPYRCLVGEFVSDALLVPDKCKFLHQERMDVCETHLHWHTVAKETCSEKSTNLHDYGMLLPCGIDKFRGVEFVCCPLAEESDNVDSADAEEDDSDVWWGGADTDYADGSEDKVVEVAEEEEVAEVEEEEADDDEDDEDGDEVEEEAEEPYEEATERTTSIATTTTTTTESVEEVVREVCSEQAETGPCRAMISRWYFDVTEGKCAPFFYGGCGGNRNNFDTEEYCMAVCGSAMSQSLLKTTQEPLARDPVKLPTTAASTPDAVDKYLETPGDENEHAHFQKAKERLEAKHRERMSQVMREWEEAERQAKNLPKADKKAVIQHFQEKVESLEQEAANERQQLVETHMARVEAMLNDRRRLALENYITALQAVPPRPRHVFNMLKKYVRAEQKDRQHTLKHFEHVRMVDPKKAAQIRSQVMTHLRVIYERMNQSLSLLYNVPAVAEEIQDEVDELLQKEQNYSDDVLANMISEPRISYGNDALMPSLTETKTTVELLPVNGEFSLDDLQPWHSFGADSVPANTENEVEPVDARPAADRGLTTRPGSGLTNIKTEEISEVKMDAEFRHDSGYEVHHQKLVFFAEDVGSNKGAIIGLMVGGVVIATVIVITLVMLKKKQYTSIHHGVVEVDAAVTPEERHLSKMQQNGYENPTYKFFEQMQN
In short: (§2)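 ThT assay of Aβ1-42 self-aggregation: Aβ1-42 25 µM with inhibitor 5 µM (5:1); three independent experiments, each in triplicate.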

[3] = Metal chelating activity assessed as compound-Cu2+ complex formation by measuring absorption spectrum at 50 uM after 30 mins by UV-Visible spectrophotometric analysis (reference value: 314 nm)
In short: (§3)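 Ligand 50 µM alone or with 50 µM CuSO4, ZnCl2, FeSO4 or FeCl3 in 20 mM HEPES, 150 mM NaCl, pH 7.4; UV-vis absorbance spectra recorded. For Cu2+, titration at room temperature with absorbance at 338 nm gave stoichiometry.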

[4] = Metal chelating activity assessed as compound-Zn2+ complex formation by measuring absorption spectrum at 50 uM after 30 mins by UV-Visible spectrophotometric analysis (reference value: 314 nm); in short: as §3
[5] = Metal chelating activity assessed as compound-Fe2+ complex formation by measuring absorption spectrum at 50 uM after 30 mins by UV-Visible spectrophotometric analysis (reference value: 314 nm); in short: as §3
[6] = Metal chelating activity assessed as compound-Fe3+ complex formation by measuring absorption spectrum at 50 uM after 30 mins by UV-Visible spectrophotometric analysis (reference value: 314 nm); in short: as §3
[7] = target: Amyloid-beta precursor protein (Homo sapiens) (UniProt P05067); assay: Inhibition of amyloid beta (1 to 42) (unknown origin) self-induced aggregation at compound to amyloid beta ratio of 1:1 after 48 hrs by thioflavin-T fluorescence assay relative to control; conditions: concentration not given here
In short: (§4)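 Aβ1-42 at 25 µM with compound at 1:1 in 50 mM PBS, pH 7.4, 37 °C, read by ThT fluorescence or by TEM. Disaggregation was done on preformed aggregates. ThT data are mean ± SD of at least three experiments.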

[8] = target: Amyloid-beta precursor protein (Homo sapiens) (UniProt P05067); assay: Induction of disaggregation of amyloid beta (1 to 42) (unknown origin) fibrils at compound to amyloid beta ratio of 1:1 after 48 hrs by thioflavin-T fluorescence assay relative to control; in short: as §4
[9] = target: Amyloid-beta precursor protein (Homo sapiens) (UniProt P05067); assay: Inhibition of amyloid beta (1 to 42) (unknown origin) self-induced aggregation assessed as less dense fibrils at compound to amyloid beta ratio of 1:1 after 48 hrs by TEM analysis; in short: as §4
[10] = target: Amyloid-beta precursor protein (Homo sapiens) (UniProt P05067); assay: Inhibition of amyloid beta (1 to 42) (unknown origin) self-induced aggregation assessed as thinner fibrils at compound to amyloid beta ratio of 1:1 after 48 hrs by TEM analysis; in short: as §4
[11] = target: Amyloid-beta precursor protein (Homo sapiens) (UniProt P05067); assay: Induction of disaggregation of amyloid beta (1 to 42) (unknown origin) assessed as narrow aggregation at compound to amyloid beta ratio of 1:1 after 48 hrs by TEM analysis; in short: as §4
[12] = target: Amyloid-beta precursor protein (Homo sapiens) (UniProt P05067); assay: Induction of disaggregation of amyloid beta (1 to 42) (unknown origin) assessed as shorter aggregation at compound to amyloid beta ratio of 1:1 after 48 hrs by TEM analysis; in short: as §4
[13] = Inhibition of Cu2+ - induced amyloid beta (1 to 42) (unknown origin) aggregation at compound/amyloid beta/Cu2+ ratio of 2:1:1 after 48 hrs by thioflavin T-based fluorometric assay relative to control; conditions: concentration not given here
In short: (§5)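 Chelator, Aβ1-42 (25 µM) and Cu2+ at 2:1:1 in HEPES/NaCl, pH 6.6, 37 °C; inhibition measured on fresh peptide and disaggregation on preformed Cu2+-Aβ aggregates. Read by ThT fluorescence (at least three experiments) or by TEM.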

[14] = target: Amyloid-beta precursor protein (Homo sapiens) (UniProt P05067); assay: Induction of disaggregation of Cu2+ -associated amyloid beta (1 to 42) (unknown origin) fibrils at compound/amyloid beta/Cu2+ ratio of 2:1:1 after 48 hrs by thioflavin T-based fluorometric assay relative to control; in short: as §5
[15] = Inhibition of Cu2+ - induced amyloid beta (1 to 42) (unknown origin) aggregation assessed as small-sized nonfibrillar amorphos amyloid beta at compound/amyloid beta/Cu2+ ratio of 2:1:1 after 48 hrs by TEM analysis; in short: as §5
PC-12 [16] = assay: Induction of rat PC12 cell proliferation at 0.5 to 50 uM after 72 hrs by microscopic analysis; assay type: functional, cell-based
In short: (§6)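 Undifferentiated PC12 cells cultured 72 h with compound at 0.5–50 µM (images at 10 µM) or with NGF 50 ng/ml, then examined under a digital microscope.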

PC-12 [17] = assay: Induction of rat PC12 cell proliferation at 0.5 to 50 uM after 72 hrs in presence of ERK inhibitor U0126 by MTT assay; assay type: functional, cell-based
In short: (§7)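 PC12 cells treated with compound together with U0126 (ERK inhibitor, 1 µM) or SB203580 (p38 inhibitor, 1 µM); survival measured by MTT, expressed as percent of control, mean ± SD of at least three experiments.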

PC-12 [18] = assay: Induction of rat PC12 cell proliferation at 0.5 to 50 uM after 72 hrs in presence of p38 inhibitor SB203580 by MTT assay; assay type: functional, cell-based; in short: as §7
Mus musculus [19] = assay: Cognition enhancement activity in double APP/PS1 transgenic Alzheimer's disease mouse model assessed as decrease in escape latency at 30 mg/kg/day, po for 80 days by Morris water maze test; assay type: functional, organism-based
In short: (§8)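 APP/PS1 double transgenic mice, six months old, gavaged 30 mg/kg/day in 0.5% CMC-Na for 80 days; vehicle mice and WT C57BL/6 received blank CMC-Na. Escape latency recorded daily over the training trials; n = 10, mean ± SD, two-way ANOVA.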

Mus musculus [20] = assay: Cognition enhancement activity in double APP/PS1 transgenic Alzheimer's disease mouse model assessed as increase in number of virtual platform crossing at 30 mg/kg/day, po for 80 days by Morris water maze test; assay type: functional, organism-based
In short: (§9)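 APP/PS1 mice, six months old, gavaged 30 mg/kg/day in 0.5% CMC-Na for 80 days. Probe trial was a single 90 s free swim with the platform absent; effective region is twice the platform diameter. n = 10, mean ± SD, two-way ANOVA.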

Mus musculus [21] = assay: Cognition enhancement activity in double APP/PS1 transgenic Alzheimer's disease mouse model assessed as increase in number of effective region crossing at 30 mg/kg/day, po for 80 days by Morris water maze test; assay type: functional, organism-based; in short: as §9
[22] = Metal chelating activity assessed as compound-Cu2+ complex formation at 50 uM after 30 mins by mass spectrometry
[23] = target: Amyloid-beta precursor protein (Homo sapiens) (UniProt P05067); assay: Inhibition of amyloid beta (1 to 42) (unknown origin) self-induced aggregation assessed as reduction in unstructured aggregates at compound to amyloid beta ratio of 1:1 after 48 hrs by TEM analysis; in short: as §4
[24] = Induction of disaggregation of Cu2+ -associated amyloid beta (1 to 42) (unknown origin) fibrils assessed as small-sized nonfibrillar amorphos amyloid beta at compound/amyloid beta/Cu2+ ratio of 2:1:1 after 48 hrs by TEM analysis; in short: as §5
PC-12 [25] = assay: Induction of rat PC12 cell proliferation at 10 uM after 72 hrs by microscopic analysis; assay type: functional, cell-based; in short: as §6
Mus musculus [26] = assay: Cognition enhancement activity in double APP/PS1 transgenic Alzheimer's disease mouse model assessed as decrease in path searching behavior at 30 mg/kg/day, po for 80 days by Morris water maze test; assay type: functional, organism-based; in short: as §8
Mus musculus [27] = assay: Induction of cell proliferation in C57BL/6 mouse hippocampal neurons in DG region assessed as BrdU-incorporation at 0.5 uL/hr, icv for 7 days by immunohistochemical analysis (reference value: 7.8%); assay type: functional
Mus musculus [28] = assay: Induction of cell proliferation in C57BL/6 mouse hippocampal neurons in CA1 region assessed as BrdU-incorporation at 0.5 uL/hr, icv for 7 days by immunohistochemical analysis (reference value: 3.2%); assay type: functional
Mus musculus [29] = assay: Induction of cell proliferation in C57BL/6 mouse hippocampal neurons in CA2 region assessed as BrdU-incorporation at 0.5 uL/hr, icv for 7 days by immunohistochemical analysis (reference value: 2.4%); assay type: functional
Mus musculus [30] = assay: Induction of cell proliferation in C57BL/6 mouse hippocampal neurons in CA3 region assessed as BrdU-incorporation at 0.5 uL/hr, icv for 7 days by immunohistochemical analysis (reference value: 1.4%); assay type: functional
Mus musculus [31] = assay: Induction of cell proliferation in C57BL/6 mouse hippocampal neurons in DG region assessed as BrdU-incorporation at 30 mg/kg, po administered via gavage for 7 days by immunohistochemical analysis (reference value: 2.2%); assay type: functional
In short: (§10)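 C57BL/6 mice, 12 weeks old, n = 6, individually housed beforehand without wheels. Compound gavaged 30 mg/kg/day for 7 days with daily IP BrdU 50 mg/kg; BrdU+ cells counted by immunohistochemistry per hippocampal volume; two-way ANOVA.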

Mus musculus [32] = assay: Induction of cell proliferation in C57BL/6 mouse hippocampal neurons in CA1 region assessed as BrdU-incorporation at 30 mg/kg, po administered via gavage for 7 days by immunohistochemical analysis (reference value: 2.3%); assay type: functional; in short: as §10
Mus musculus [33] = assay: Induction of cell proliferation in C57BL/6 mouse hippocampal neurons in CA2 region assessed as BrdU-incorporation at 30 mg/kg, po administered via gavage for 7 days by immunohistochemical analysis (reference value: 2.4%); assay type: functional; in short: as §10
Mus musculus [34] = assay: Induction of cell proliferation in C57BL/6 mouse hippocampal neurons in CA3 region assessed as BrdU-incorporation at 30 mg/kg, po administered via gavage for 7 days by immunohistochemical analysis (reference value: 1.5%); assay type: functional; in short: as §10
[35] = Antioxidant activity assessed as AAPH radical scavenging activity by measuring trolox equivalent at 10 to 20 uM preincubated for 10 mins followed by AAPH addition measured every min for 120 mins in presence of clioquinol by ORAC-FL assay; assay type: functional; in short: as §1
[36] = target: Amyloid-beta precursor protein (Homo sapiens) (UniProt P05067); assay: Inhibition of amyloid beta (1 to 42) (unknown origin) self-induced aggregation at 5 uM after 48 hrs in presence of clioquinol by thioflavin-T fluorescence assay relative to control; in short: as §2

- pEC50 (SH-SY5Y): < 6.00
- inhibition [2]: 22.5%
Compound: Oc1c(I)cc(Cl)c2cccnc12 [CLIOQUINOL]
- Activity (umolequiv/umol) [1]: 2.9

Compound: Oc1ccc2[nH]c(-c3ccc4c(Cl)cc(Cl)c(O)c4n3)cc2c1
- Activity [3]: 338 nm
- Activity [4]: 309 nm
- Activity [5]: 324 nm
- Activity [6]: 309 nm
- inhibition [7]: 48.6 to 71.6%
- Activity [8]: 48.5 to 72.7%
- inhibition [9]: Active
- inhibition [10]: Active
- Activity [11]: Active
- Activity [12]: Active
- inhibition [13]: 85.8%
- Activity [14]: 83.3%
- inhibition [15]: Active
- Activity (PC-12 [16]): Active
- Activity (PC-12 [17]): inactive
- Activity (PC-12 [18]): inactive
- Activity (Mus musculus [19]): Active
- Activity (Mus musculus [20]): Active
- Activity (Mus musculus [21]): Active
- Activity [22]: Active
- inhibition [23]: Active
- Activity [24]: Active
- Activity (PC-12 [25]): Active
- Activity (Mus musculus [26]): Active

- inhibition [7]: 49.1%
- Activity [8]: 44.3%
- inhibition [13]: 47.8%
- Activity [14]: 24%
- inhibition [15]: inactive
- pEC50 (SH-SY5Y): < 6.00
- Activity [24]: inactive
- inhibition [36]: 22.5%
Compound: COc1ccc2[nH]cc(CCNC(C)=O)c2c1 [MELATONIN]
- Activity (Mus musculus [27]): 27.4%
- Activity (Mus musculus [28]): 2.7%
- Activity (Mus musculus [29]): 2.1%
- Activity (Mus musculus [30]): 1.2%
- Activity (Mus musculus [31]): 9.4%
- Activity (Mus musculus [32]): 3.2%
- Activity (Mus musculus [33]): 1.6%
- Activity (Mus musculus [34]): 1.5%
- Activity (umolequiv/umol) [35]: 2.9

Compound: Oc1c(Cl)cc(Cl)c2ccc(-c3cc4cc5c(cc4[nH]3)OCO5)nc12
- inhibition [7]: 48.6 to 71.6%
- Activity [8]: 48.5 to 72.7%
- Activity (PC-12 [16]): Active
- Activity (Mus musculus [19]): Active
- Activity (Mus musculus [20]): Active
- Activity (Mus musculus [21]): Active
- Activity (PC-12 [25]): Active
- Activity (Mus musculus [26]): Active
